How the values were obtained:
Format in all cases: functional, Homo sapiens
[1] = system: OVCAR-4; test: Tested for cytotoxic activity against ovarian cancer OVCAR-4 cell line
Outline: (§1)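 Screened in a panel of 60 human cancer cell lines. The read-out was LC50, the concentration needed for 50% cell kill. Values were reported as log LC50 in a mean graph and plotted against the log of the panel mean LC50.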

[2] = system: SK-OV-3; test: Tested for cytotoxic activity against ovarian cancer SK-OV-3 cell line; outline: as §1
[3] = system: COLO 205; test: Tested for cytotoxic activity against colon cancer COLO 205 cell line; outline: as §1
[4] = system: U-251; test: Tested for cytotoxic activity against CNS cancer U251 cell line; outline: as §1
[5] = system: SK-MEL-28; test: Tested for cytotoxic activity against melanoma SK-MEL-28; outline: as §1
[6] = system: SK-MEL-5; test: Tested for cytotoxic activity against melanoma SK-MEL-5 cell line; outline: as §1
[7] = system: K562; test: Tested for cytotoxic activity against leukemia K-562 cell line; outline: as §1
[8] = system: SN12C; test: Tested for cytotoxic activity against renal cancer SN12C cell line; outline: as §1
[9] = system: UACC-257; test: Tested for cytotoxic activity against melanoma UACC-257 cell line; outline: as §1
[10] = system: LOX IMVI; test: Tested for cytotoxic activity against melanoma […] cell line; outline: as §1
[11] = system: IGROV-1; test: Tested for cytotoxic activity against ovarian cancer IGROVI cell line; outline: as §1
[12] = system: SF-268; test: Tested for cytotoxic activity against CNS cancer […] cell line; outline: as §1
[13] = system: DLD-1; test: Tested for cytotoxic activity against colon cancer DLD-1 cell line; outline: as §1
[14] = system: CAKI-1; test: Tested for cytotoxic activity against renal cancer CAKI-1 cell line; outline: as §1
[15] = system: OVCAR-8; test: Tested for cytotoxic activity against ovarian cancer OVCAR-8 cell line; outline: as §1
[16] = system: CCRF-CEM; test: Tested for cytotoxic activity against leukemia CCRF-CEM cell line; outline: as §1
[17] = system: OVCAR-3; test: Tested for cytotoxic activity against ovarian cancer OVCAR -3 cell line; outline: as §1
[18] = system: SW-620; test: Tested for cytotoxic activity against colon cancer SW-620 cell line; outline: as §1
[19] = system: OVCAR-5; test: Tested for cytotoxic activity against ovarian cancer OVCAR-5 cell line; outline: as §1
[20] = system: EKVX; test: Tested for cytotoxic activity against non-small cell lung cancer […] cell line; outline: as §1
[21] = system: NCI-H226; test: Tested for cytotoxic activity against non-small cell lung cancer NCI-H226 cell line; outline: as §1
[22] = system: SF-295; test: Tested for cytotoxic activity against CNS cancer SF-295 cell line; outline: as §1
[23] = system: A549; test: Tested for cytotoxic activity against non-small cell lung cancer A549/ATCC cell line; outline: as §1
[24] = system: RXF 393; test: Tested for cytotoxic activity against renal cancer RXF-393 cell line; outline: as §1
[25] = system: M14; test: Tested for cytotoxic activity against melanoma M14 cell line; outline: as §1
[26] = system: SK-MEL-2; test: Tested for cytotoxic activity against melanoma SK-MEL-2 cell line; outline: as §1
[27] = system: MOLT-4; test: Tested for cytotoxic activity against leukemia MOLT-4 cell line; outline: as §1
[28] = system: KM12; test: Tested for cytotoxic activity against colon cancer KM-12 cell line; outline: as §1
[29] = system: TK-10; test: Tested for cytotoxic activity against renal cancer TK-10 cell line; outline: as §1
[30] = system: 786-0; test: Tested for cytotoxic activity against renal cancer 786-0 cell line; outline: as §1
[31] = system: HOP-62; test: Tested for cytotoxic activity against non-small cell lung cancer HOP-62 cell line; outline: as §1
[32] = system: ACHN; test: Tested for cytotoxic activity against renal cancer ACHN cell line; outline: as §1
[33] = system: NCI-H23; test: Tested for cytotoxic activity against non-small cell lung cancer NCI-H23 cell line; outline: as §1
[34] = system: HOP-92; test: Tested for cytotoxic activity against non-small cell lung cancer HOP92 cell line; outline: as §1
[35] = system: HOP-18; test: Tested for cytotoxic activity against non-small cell lung cancer HOP-18 cell line; outline: as §1
[36] = system: Malme-3M; test: Tested for cytotoxic activity against melanoma MALME-3M cell line; outline: as §1
[37] = system: SF-539; test: Tested for cytotoxic activity against CNS cancer […] cell line; outline: as §1
[38] = system: HT-29; test: Tested for cytotoxic activity against colon cancer HT-29 cell line; outline: as §1
[39] = system: SNB-78; test: Tested for cytotoxic activity against CNS cancer SNB-78 cell line; outline: as §1
[40] = system: UACC-62; test: Tested for cytotoxic activity against melanoma UACC-62 cell line; outline: as §1
[41] = system: KM-20L2; test: Tested for cytotoxic activity against colon cancer KM20L2 cell line; outline: as §1
[42] = system: DMS-114; test: Tested for cytotoxic activity against small cell lung cancer DMS114 cell line; outline: as §1
[43] = system: NCI-H522; test: Tested for cytotoxic activity against non-small cell lung cancer NCI-H522 cell line; outline: as §1
[44] = system: LXFL 529; test: Tested for cytotoxic activity against non-small cell lung cancer LXFL-529L cell line; outline: as §1
[45] = system: NCI-H322M; test: Tested for cytotoxic activity against non-small cell lung cancer NCI-H322M cell line; outline: as §1
[46] = system: UO-31; test: Tested for cytotoxic activity against renal cancer UO-31 cell line; outline: as §1
[47] = system: SNB-19; test: Tested for cytotoxic activity against CNS cancer SNB-19 cell line; outline: as §1
[48] = system: M19-MEL; test: Tested for cytotoxic activity against melanoma M19-MEL cell line; outline: as §1
[49] = system: SNB-75; test: Tested for cytotoxic activity against CNS cancer SNB-75 cell line; outline: as §1
[50] = system: XF498; test: Tested for cytotoxic activity against CNS cancer XF498 cell line; outline: as §1

In the case of `CC(=O)OC1CCn2c1nc1c2C(=O)C(C)=C(N2CC2)C1=O` (stereo not given), the LC50 [1] is reported as 7.19, the LC50 [2] is reported as 6.36 and the LC50 [3] is reported as 4.82. For the same compound, the LC50 [4] was 6.53, the LC50 [5] was 7.59 and the LC50 [6] was <8. For the same compound, the LC50 [7] was >4, the LC50 [8] was 7.12 and the LC50 [9] was 6.71. For the same compound, the LC50 [10] was <8, the LC50 [11] was 5.85 and the LC50 [12] was 5.67. The LC50 [13] was 7.66, the LC50 [14] was 5.53 and the LC50 [15] was 7.09. For the same compound, the LC50 [16] was >4, the LC50 [17] was 6.34 and the LC50 [18] was 6.22. For the same compound, the LC50 [19] was 6.53, the LC50 [20] was 6.55 and the LC50 [21] was 7.09. The LC50 [22] was 6.47, the LC50 [23] was 5.44 and the LC50 [24] was <8. For the same compound, the LC50 [25] was <8, the LC50 [26] was 7.61 and the LC50 [27] was >4. The LC50 [28] was 7.02, the LC50 [29] was 6.06 and the LC50 [30] was 7.36. The LC50 [31] was <8, the LC50 [32] was 6.53 and the LC50 [33] was <8. It also gave an LC50 [34] of 5.14, an LC50 [35] of 6.64 and an LC50 [36] of 7.26. The LC50 [37] was 7.89, the LC50 [38] was 6.03 and the LC50 [39] was 5.39. The LC50 [40] was <8, the LC50 [41] was 6.64 and the LC50 [42] was >4. The LC50 [43] was <8, the LC50 [44] was 7.33 and the LC50 [45] was 6.63. The LC50 [46] was <8, the LC50 [47] was 6.54 and the LC50 [48] was 5.12. The LC50 [49] was 7.56 and the LC50 [50] was 7.09.

— ChEMBL document CHEMBL1127055, “Pyrrolo[1,2-a]benzimidazole-based aziridinyl quinones. A new class of DNA cleaving agent exhibiting G and A base specificity” (1993)
